According to ChEMBL document CHEMBL1125298, “Hypocholesterolemic activity of synthetic and natural tocotrienols” (J Med Chem, 1992):
≈ marks a conversion by molar mass, not a printed value. Where “and” joins values, the source holds several entries; their conditions need not be identical. Equal entries are not always repeated.

Tests used:
Gallus gallus [1] = organism: Gallus gallus; test: Compound is evaluated for the effect on lipid metabolism in 6-week-old male chickens at a concentration of 20 ppm in the diet and measured for LDL cholesterol (dose 30 p.p.m.); type: functional
Outline: (§1)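 Male chicks were raised 2 weeks on a corn-soybean control diet, then fed 4 weeks on control diet or the same diet with compound added. All birds were fasted 36 h and refed 48 h before sacrifice. Serum cholesterol is given as mg/100 mL.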

Gallus gallus [2] = organism: Gallus gallus; test: Compound is evaluated for the effect on lipid metabolism in 6-week-old male chickens at a concentration of 20 ppm in the diet and measured for LDL cholesterol dose 45 p.p.m.); type: functional; outline: as §1
Gallus gallus [3] = organism: Gallus gallus; test: picomoles of mevalonic acid synthesized per minute per mg of microsomal […] 45 p.p.m.); type: functional, organism-based
Gallus gallus [4] = organism: Gallus gallus; test: picomoles of mevalonic acid synthesized per minute per mg of microsomal protein (dose 15 p.p.m.); type: functional, organism-based
HepG2 [5] = test: Compound is evaluated for the inhibition of cholesterol synthesis in HepG2 cells for an incubation time of 2 (h); type: functional, cell-based; conditions: Homo sapiens
Outline: (§2)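 HepG2 cells were grown in RPMI-1640 with 10% FBS. At about 70% confluence they were switched to 7% lipid-depleted serum for 16 h. Compound in DMSO (0.5% v/v final) was added for the stated time. A [2-14C]acetate pulse over the final 60 min measured incorporation into digitonin-precipitable sterols. IC50 came from linear regression of at least four concentrations, each in duplicate.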

Gallus gallus [6] = organism: Gallus gallus; test: Compound is evaluated for the effect on lipid metabolism in 6-week-old male chickens at a concentration of 20 ppm in the diet and measured for LDL cholesterol (dose 15 p.p.m.); type: functional; outline: as §1
HepG2 [7] = test: Compound evaluated for Percent inhibition of cholesterol synthesis from [14C]acetate in HepG2 cell; type: functional, Homo sapiens
HepG2 [8] = test: Compound is evaluated for the inhibition of cholesterol synthesis in HepG2 cells for an incubation time of 4 (h); type: functional, cell-based; conditions: Homo sapiens; outline: as §2
HepG2 [9] = test: Compound is evaluated for the inhibition of cholesterol synthesis in HepG2 cells for an incubation time of 6 (h); type: functional, cell-based; conditions: Homo sapiens; outline: as §2
HepG2 [10] = test: Compound evaluated for Percent inhibition of cholesterol synthesis from HMG-CoA Reductase in HepG2 cell; type: functional, Homo sapiens
Gallus gallus [11] = organism: Gallus gallus; test: picomoles of mevalonic acid synthesized per minute per mg of microsomal protein(dose 30 p.p.m.); type: functional, organism-based
Gallus gallus [12] = organism: Gallus gallus; test: Compound is evaluated for the effect on lipid metabolism in 6-week-old male chickens at a concentration of 20 ppm in the diet and measured for HDL cholesterol (dose 30 p.p.m.); type: functional
Gallus gallus [13] = organism: Gallus gallus; test: Compound is evaluated for the effect on lipid metabolism in 6-week-old male chickens at a concentration of 20 ppm in the diet and measured for total cholesterol (dose 30 p.p.m.); type: functional
Gallus gallus [14] = organism: Gallus gallus; test: Compound is evaluated for the effect on lipid metabolism in 6-week-old male chickens at a concentration of 20 ppm in the diet and measured for HDL cholesterol dose 45 p.p.m.); type: functional
Gallus gallus [15] = organism: Gallus gallus; test: Compound is evaluated for the effect on lipid metabolism in 6-week-old male chickens at a concentration of 20 ppm in the diet and measured for HDL cholesterol (dose 15 p.p.m.); type: functional
Gallus gallus [16] = organism: Gallus gallus; test: Compound is evaluated for the effect on lipid metabolism in 6-week-old male chickens at a concentration of 20 ppm in the diet and measured for total cholesterol (dose 45 p.p.m.); type: functional
Gallus gallus [17] = organism: Gallus gallus; test: Compound is evaluated for the effect on lipid metabolism in 6-week-old male chickens at a concentration of 20 ppm in the diet and measured for total cholesterol (dose 15 p.p.m.); type: functional
Rattus norvegicus [18] = organism: Rattus norvegicus; test: Compound is evaluated for the inhibition of cholesterol biosynthesis in rat hepatocytes at a concentration of 210 (micro g/mL); type: functional, Hepatocyte
HepG2 [19] = test: Compound evaluated for percent inhibition of cholesterol synthesis from HMG-CoA Reductase in HepG2 cell; type: functional, Homo sapiens
HepG2 [20] = test: Compound evaluated for percent inhibition of cholesterol synthesis from [14C]acetate in HepG2 cell; type: functional, Homo sapiens; set-up: concentration or dose not given beside the values
HepG2 [21] = test: Compound is evaluated for relative potency versus gamma-tocotrienol at 6 (h) time point in HepG2 cells; type: functional, Homo sapiens
Rattus norvegicus [22] = organism: Rattus norvegicus; test: Compound is evaluated for the inhibition of cholesterol biosynthesis in rat hepatocytes at a concentration of 41 (micro g/mL); type: functional, Hepatocyte
HepG2 [23] = test: Compound is evaluated for relative potency versus gamma-tocotrienol at 4 (h) time point in HepG2 cells; type: functional, Homo sapiens
HepG2 [24] = test: Compound is evaluated for relative potency versus gamma-tocotrienol at 2 (h) time point in HepG2 cells; type: functional, Homo sapiens
Rattus norvegicus [25] = organism: Rattus norvegicus; test: Percent inhibition at 250 ug/mL of binary mixtures of compound and gamma-tocotrienol on cholesterol synthesis in rat hepatocytes; type: functional, Hepatocyte
Gallus gallus [26] = organism: Gallus gallus; test: Compound is evaluated for the effect on lipid metabolism in 6-week-old male chickens at a concentration of 20 ppm in the diet and measured for total cholesterol; type: functional
Rattus norvegicus [27] = organism: Rattus norvegicus; test: Compound is evaluated for the inhibition of cholesterol biosynthesis in isolated rat hepatocytes at the concentration 250 (ug/mL); type: functional, Hepatocyte
Gallus gallus [28] = organism: Gallus gallus; test: Compound is evaluated for the effect on lipid metabolism in 6-week-old male chickens at a concentration of 20 ppm in the diet and measured for HDL cholesterol; type: functional
Gallus gallus [29] = organism: Gallus gallus; test: picomoles of mevalonic acid synthesized per minute per mg of microsomal protein; type: functional, organism-based
Rattus norvegicus [30] = organism: Rattus norvegicus; test: Percent inhibition of cholesterol biosynthesis in rat hepatocytes at a concentration of 210 (micro g/mL); type: functional, Hepatocyte
Rattus norvegicus [31] = organism: Rattus norvegicus; test: Percent inhibition at 250 ug/mL of binary mixtures of compound and delta-tocotrienol on cholesterol synthesis in rat hepatocytes; type: functional, Hepatocyte
Gallus gallus [32] = organism: Gallus gallus; test: Compound is evaluated for the effect on lipid metabolism in 6-week-old male chickens at a concentration of 20 ppm in the diet and measured for LDL cholesterol; type: functional; outline: as §1
Rattus norvegicus [33] = organism: Rattus norvegicus; test: Percent inhibition at 250 ug/mL of binary mixtures of compound and alpha-tocotrienol on cholesterol synthesis in rat hepatocytes; type: functional, Hepatocyte
Rattus norvegicus [34] = organism: Rattus norvegicus; test: Inhibitory concentration required to inhibit cholesterol synthesis in isolated rat Hepatocytes; no inhibition; type: functional; conditions: hepatocyte
Rattus norvegicus [35] = organism: Rattus norvegicus; test: Compound is evaluated for the inhibition of cholesterol biosynthesis in isolated rat hepatocytes at the concentration 500 ug/mL; type: functional, Hepatocyte
Rattus norvegicus [36] = organism: Rattus norvegicus; test: Inhibitory concentration required to inhibit cholesterol synthesis in isolated rat Hepatocytes; type: functional, Hepatocyte
Rattus norvegicus [37] = organism: Rattus norvegicus; test: Compound is evaluated for the inhibition of cholesterol biosynthesis in isolated rat hepatocytes at the concentration 125 (ug/mL); type: functional, Hepatocyte
Rattus norvegicus [38] = organism: Rattus norvegicus; test: Compound is evaluated for the inhibition of cholesterol biosynthesis in isolated rat hepatocytes at the concentration 500 (ug/mL); type: functional, Hepatocyte
Gallus gallus [39] = organism: Gallus gallus; test: Compound is evaluated for the effect on lipid metabolism in 6-week-old male chickens at a concentration of 20 ppm in the diet and measured for LDL cholesterol (dose 45 p.p.m.); type: functional; outline: as §1
Gallus gallus [40] = organism: Gallus gallus; test: picomoles of mevalonic acid synthesized per minute per mg of microsomal protein(dose 45 p.p.m.); type: functional, organism-based
Gallus gallus [41] = organism: Gallus gallus; test: Compound is evaluated for the effect on lipid metabolism in 6-week-old male chickens at a concentration of 20 ppm in the diet and measured for HDL cholesterol (dose 45 p.p.m.); type: functional
[42] = Rattus norvegicus, Hepatocyte, read-out: IC50

Row | SMILES | LDL cholesterol (Gallus gallus [1]) [mg 100ml-1] | HMGR activity (Gallus gallus [4]) | IC50 (HepG2 [5]) [µM] | LDL cholesterol (Gallus gallus [6]) [mg 100ml-1] | Inhibition (HepG2 [7]) [%] | IC50 (HepG2 [8]) [µM] | IC50 (HepG2 [9]) [µM] | Inhibition (HepG2 [10]) [%] | HMGR activity (Gallus gallus [11]) | HDL cholesterol (Gallus gallus [12]) [mg 100ml-1] | Total cholesterol (Gallus gallus [13]) [mg 100ml-1] | Total cholesterol (Gallus gallus [26]) [mg 100ml-1] | Inhibition (Rattus norvegicus [27]) | HDL cholesterol (Gallus gallus [28]) [mg 100ml-1] | HMGR activity (Gallus gallus [29]) | LDL cholesterol (Gallus gallus [32]) [mg 100ml-1] | Inhibition (Rattus norvegicus [35]) | IC50 (Rattus norvegicus [36]; [42]) [µg/mL] | IC50 (Rattus norvegicus [36]; hepatocyte) [µg/mL] | Inhibition (Rattus norvegicus [37]) [%] | also measured
1 | CC(C)=CCC/C(C)=C/CC/C(C)=C/CCC1(C)CCc2cc(O)c(C)c(C)c2O1 (racemic) | 39 | 603 | 5.9 | 44 | 71 | 2.8 | 3 | 62 | 561 | 97 | 138 | – | – | – | – | – | – | – | – | – | LDL cholesterol (Gallus gallus [2]): 32 mg 100ml-1; HMGR activity (Gallus gallus [3]): 551; HDL cholesterol (Gallus gallus [14]): 96 mg 100ml-1; HDL cholesterol (Gallus gallus [15]): 97 mg 100ml-1; Total cholesterol (Gallus gallus [16]): 132 mg 100ml-1; Total cholesterol (Gallus gallus [17]): 143 mg 100ml-1
2 | CC(C)=CCC/C(C)=C/CC/C(C)=C/CCC1(C)CCc2c(C)c(O)c(C)c(C)c2O1 (racemic) | – | – | 380 | – | – | 94 | 110 | – | – | – | – | – | – | – | – | – | – | – | – | – | Inhibition (Rattus norvegicus [18]): 17%; Inhibition (HepG2 [19]): 19%; Inhibition (HepG2 [20]): 21%; Relative potency (HepG2 [21]): 0.027; Inhibition (Rattus norvegicus [22]): 4%; Relative potency (HepG2 [23]): 0.03; Relative potency (HepG2 [24]): 0.016
3 | Cc1c(C)c2c(c(C)c1O)CC[C@@](C)(CCC[C@H](C)CCC[C@H](C)CCCC(C)C)O2 [ALPHA-TOCOPHEROL] | – | – | – | – | – | – | – | – | – | – | – | 190 | 0% | 113 | 1300 | 72 | 2% and 0% | – | – | – | Inhibition (Rattus norvegicus [25]): 42%; Inhibition (Rattus norvegicus [30]): 0%; Inhibition (Rattus norvegicus [31]): 49%; Inhibition (Rattus norvegicus [33]): 3%; IC50 (Rattus norvegicus [34]): Not Active
4 | CC(C)=CCC/C(C)=C/CC/C(C)=C/CC[C@]1(C)CCc2c(C)c(O)c(C)c(C)c2O1 [ALPHA-TOCOTRIENOL] | – | – | – | – | 32 | – | – | 15 | – | – | – | 155 | 8% and 20% | 102 | 670 | 55 | 12% and 33% | > 1000 | 1300 (≈ 3060 µM) | 8 | Inhibition (Rattus norvegicus [25]): 49%; Inhibition (Rattus norvegicus [31]): 53%
5 | CC(C)=CCC/C(C)=C/CC/C(C)=C/CC[C@]1(C)CCc2cc(O)cc(C)c2O1 [DELTA-TOCOTRIENOL] | – | – | – | – | 77 | – | – | 65 | – | – | – | 141 | 49% and 33% | 99 | 550 | 41 | – | 260 (≈ 656 µM) | 340 (≈ 857 µM) | 26 | Inhibition (Rattus norvegicus [38]): 62% and 63%
6 | CC(C)=CCC/C(C)=C/CC/C(C)=C/CC[C@]1(C)CCc2cc(O)c(C)c(C)c2O1 [GAMMA-TOCOTRIENOL] | 35 | 606 | – | 42 | 78 | – | – | 64 | 561 | 95 | 132 | 151 | 48% and 34% | 102 | 494 | 41 | 61% | 270 (≈ 658 µM) | 360 (≈ 877 µM) | 28 | LDL cholesterol (Gallus gallus [39]): 29 mg 100ml-1; HMGR activity (Gallus gallus [40]): 546; HDL cholesterol (Gallus gallus [41]): 94 mg 100ml-1; HDL cholesterol (Gallus gallus [15]): 97 mg 100ml-1; Total cholesterol (Gallus gallus [16]): 125 mg 100ml-1; Total cholesterol (Gallus gallus [17]): 141 mg 100ml-1; Inhibition (Rattus norvegicus [33]): 64%; inhibition at 500 µg/mL (Rattus norvegicus [35]; Rattus norvegicus, Hepatocyte): 60%
